Tests used:
[1] = test system: scavenger receptors (liver uptake of 125I-pGL3 polyplexes); assay: Inhibition of liver uptake of 125I-pGL3 polyplexes by excess PEG-peptide; format: in vivo; details: mice, PEG 5 kDa peptides dosed in excess (not shown)
[2] = test system: serum DNAse; details: cited from earlier work
[3] = test system: liver hepatocytes (luciferase expression); assay: HD-stimulated / direct HD luciferase gene expression in liver; format: in vivo, mice; details: for fold increase of expression on substitution for the PEG-peptide five Lys shorter: 80 nmol PEG-peptide, 1 μg pGL3, HD-stimulation at 1 hour
Outline: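 Triplicate mice received 1 μg pGL3 polyplex with 10, 40 or 80 nmol PEG-peptide in 100 μL HBM by tail vein. After 1 h circulation, 1.8 mL saline (per 20 g mouse) was given hydrodynamically over 5 s by tail vein. Liver bioluminescence was imaged 24 h later and analysed as log10 values. Controls: naked pGL3 with HD at 5 min, and direct HD of pGL3.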

[4] = test system: liver; set-up: species or system mice; details: mouse, in vivo

PEG5kDa-Cys-Trp-Lys15
inhibition of polyplex uptake into the liver when dosed in excess [1]: failed to inhibit polyplex uptake into the liver

PEG5kDa-Cys-Trp-Lys18
resistance of polyplexes to metabolism by serum DNAse in vitro [2]: resisted metabolism by serum DNAse in vitro

PEG30kDa-Cys-Trp-Lys20
fold increase of expression on substitution for the PEG-peptide five Lys shorter [3]: 5 fold

PEG30kDa-Cys-Trp-Lys25
maximal percent of polyplex dose taken up by liver [4]: ~30% | percent of polyplex dose taken up by liver [4]: approximately 16% | fold increase of expression on substitution for the PEG-peptide five Lys shorter [3]: 5 fold | fold increase of expression (over 10 nmol dose) ([3]; 1 μg pGL3 polyplex with 40 nmol PEG-peptide, HD-stimulation at 1 hour): 100 fold | further fold improvement of expression (over 40 nmol dose) ([3]; 1 μg pGL3 polyplex with 80 nmol PEG-peptide, HD-stimulation at 1 hour): 15 fold

Source: publication PMC4837691 (Molecular pharmaceutics, 2015)
